# Measured values reported in ChEMBL document CHEMBL3868590, “Quambalarine B, a Secondary Metabolite from Quambalaria cyanescens with Potential Anticancer Properties” (J Nat Prod, 2016).
# Calls of active or inactive are those of the source. The rule behind the calls is not given here.
# Experiments:
# NALM-6 [1] = experiment: Cytostatic activity against human NALM6 cells at 2 umol/L measured after 4 to 5 days using Burker counting chamber; format: functional, cell-based
# How it was run: (§1)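 Cells were seeded at 2.5 × 10^5 cells/mL in DMSO-containing medium, with or without 2 μmol/L compound. Cells were counted daily in a Bürker chamber. PDL was calculated as log(Nf/N0)/log 2 over 6 days. Values are mean ± SD of three experiments, compared with DMSO controls.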
# REH [2] = experiment: Cytostatic activity against human REH cells at 2 umol/L measured after 2 to 3 days using Burker counting chamber; format: functional, cell-based; how it was run: as §1
# [3] = Cytotoxicity against human REH cells assessed as reduction in viable cells measured after 24 hrs by Hoechst-33258 staining-based FACS analysis; format: functional, cell-based
# How it was run: (§2)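 Leukemic lines kept in RPMI1640 with 10% FBS, penicillin/streptomycin, 37 °C, 5% CO2. Seeded at 2 × 10^5 cells/mL and exposed 24 h to a range of compound concentrations (DMSO stock); medium and DMSO negative controls. Live fraction taken from Hoechst 33258-negative singlets by flow cytometry. EC50 from five-parameter nonlinear regression.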
# [4] = Cytotoxicity against human NALM6 cells assessed as reduction in viable cells measured after 24 hrs by Hoechst-33258 staining-based FACS analysis; format: functional, cell-based; details: NALM-6, 24 h; how it was run: as §2
# Jurkat [5] = experiment: Cytostatic activity against human Jurkat cells assessed as population doubling level at 2 umol/L after 6 days using Burker counting chamber (reference value: 3.25); format: functional; how it was run: as §1
# Jurkat [6] = experiment: Cytostatic activity against eFluor670-labelled human Jurkat cells assessed as live cells at 2 umol/L measured on day 3 by Hoechst-33258 staining-based FACS analysis (reference value: 98.3%); format: functional
# Jurkat [7] = experiment: Cytostatic activity against eFluor670-labelled human Jurkat cells assessed as live cells at 2 umol/L measured on day 4 by Hoechst-33258 staining-based FACS analysis (reference value: 97.3%); format: functional
# Jurkat [8] = experiment: Cytostatic activity against eFluor670-labelled human Jurkat cells assessed as live cells at 2 umol/L measured on day 5 by Hoechst-33258 staining-based FACS analysis (reference value: 97%); format: functional
# NALM-6 [9] = experiment: Cytostatic activity against eFluor670-labelled human NALM6 cells assessed as live cells at 2 umol/L measured immediately after compound addition by Hoechst-33258 staining-based FACS analysis (reference value: 95.8%); format: functional
# NALM-6 [10] = experiment: Cytostatic activity against eFluor670-labelled human NALM6 cells assessed as live cells at 2 umol/L measured on day 1 by Hoechst-33258 staining-based FACS analysis (reference value: 95.5%); format: functional
# NALM-6 [11] = experiment: Cytostatic activity against eFluor670-labelled human NALM6 cells assessed as live cells at 2 umol/L measured on day 4 by Hoechst-33258 staining-based FACS analysis (reference value: 98.6%); format: functional
# REH [12] = experiment: Cytostatic activity against eFluor670-labelled human REH cells assessed as live cells at 2 umol/L measured on day 4 by Hoechst-33258 staining-based FACS analysis (reference value: 88%); format: functional
# [13] = Cytotoxicity against CD14+ monocytes in human PBMC population assessed as viable cells at 15 umol/L measured after 24 hrs by Hoechst-33258 staining-based FACS analysis (reference value: 13.8%); format: toxicity, cell-based, Monocyte; details: read-out: Activity
# How it was run: (§3)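 PBMC were isolated from blood on a Ficoll-Paque gradient and seeded at 1 × 10^5 cells/well in 400 μL RPMI1640. Cells were exposed to a range of compound concentrations for 24 h. Viable CD3+, CD14+ and CD20+ populations were measured as Hoechst 33258-negative singlets by flow cytometry. EC50 was obtained by five-parameter nonlinear regression.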
# [14] = Cytotoxicity against CD3+ T-lymphocytes in human PBMC population assessed as reduction in viable cells measured after 24 hrs by Hoechst-33258 staining-based FACS analysis; format: toxicity, cell-based, T-cell; how it was run: as §3
# [15] = Cytotoxicity against PHA/LPS-stimulated CD3-positive T-lymphocytes in eFluor670-labeled human PBMC assessed as division index at 2 umol/L administered post 18 hrs of PHA/LPS-stimulation measured after 72 hrs by Hoechst-33258 staining-based FACS analysis (reference value: 0.381); format: toxicity; details: t-cell, 2 µM
# REH [16] = experiment: Decrease in C-MYC mRNA level in human REH cells at EC50 measured after 24 hrs by RT-qPCR analysis; format: functional, cell-based
# [17] = target: Myc proto-oncogene protein (Homo sapiens) (UniProt P01106); experiment: Inhibition of C-MYC in human Jurkat cells assessed as decrease in LDHA level at EC50 measured after 24 hrs by RT-qPCR analysis; format: cell-based
# Myc proto-oncogene protein (Homo sapiens), sequence (P01106 whole entry): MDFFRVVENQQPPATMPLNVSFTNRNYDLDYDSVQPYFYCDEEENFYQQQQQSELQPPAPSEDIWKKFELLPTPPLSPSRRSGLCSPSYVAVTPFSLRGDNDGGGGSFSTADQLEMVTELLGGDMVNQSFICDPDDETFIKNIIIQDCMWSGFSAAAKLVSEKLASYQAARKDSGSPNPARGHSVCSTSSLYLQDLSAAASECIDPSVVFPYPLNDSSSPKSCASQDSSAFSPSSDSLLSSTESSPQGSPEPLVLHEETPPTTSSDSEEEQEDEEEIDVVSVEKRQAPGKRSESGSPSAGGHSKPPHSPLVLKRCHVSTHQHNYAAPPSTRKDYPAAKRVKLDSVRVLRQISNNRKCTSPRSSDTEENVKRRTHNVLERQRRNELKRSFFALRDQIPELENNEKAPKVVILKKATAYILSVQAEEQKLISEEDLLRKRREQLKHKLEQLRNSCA
# [18] = target: Myc proto-oncogene protein (Homo sapiens) (UniProt P01106); experiment: Inhibition of C-MYC in human Jurkat cells assessed as decrease in PKM2 level at EC50 measured after 24 hrs by RT-qPCR analysis; format: cell-based
# [19] = target: Myc proto-oncogene protein (Homo sapiens) (UniProt P01106); experiment: Inhibition of C-MYC in human NALM6 cells assessed as decrease in PKM2 level at EC50 measured after 24 hrs by RT-qPCR analysis; format: cell-based; details: NALM-6
# [20] = target: Myc proto-oncogene protein (Homo sapiens) (UniProt P01106); experiment: Inhibition of C-MYC in human REH cells assessed as decrease in PKM2 level at EC50 measured after 24 hrs by RT-qPCR analysis; format: cell-based
# NALM-6 [21] = experiment: Inhibition of P70S6K in human NALM6 cells assessed as decrease in C-MYC expression measured after 24 hrs by immunoblot analysis; format: cell-based
# How it was run: (§4)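 Cells prepared as for RT-qPCR (7.5 × 10^5 cells/mL). Treated either with the line-specific EC50 concentration over a time course, or 24 h with graded concentrations up to that EC50. Cells washed with phosphatase inhibitors and lysed in RIPA; 40 μg protein per lane on SDS-PAGE, then nitrocellulose. Immunoblotted for C-MYC, P70S6K, p-P70S6K (Ser424) and actin.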
# [22] = Downregulation of P70S6K protein expression in human Jurkat cells up to 20 umol/L measured after 24 hrs by immunoblot analysis; format: functional, cell-based; how it was run: as §4
# Jurkat [23] = experiment: Inhibition of P70S6K in human Jurkat cells assessed as decrease in phosphorylated P70S6K expression at EC50 by immunoblot analysis; format: cell-based; details: TDE = time-dependent effect; how it was run: as §4
# REH [24] = experiment: Inhibition of P70S6K in human REH cells assessed as decrease in phosphorylated P70S6K expression at EC50 by immunoblot analysis; format: cell-based; details: TDE = time-dependent effect; how it was run: as §4
# [25] = Downregulation of P70S6K protein expression in human REH cells at EC50 measured after 24 hrs by immunoblot analysis; format: functional, cell-based; how it was run: as §4
# NALM-6 [26] = experiment: Inhibition of P70S6K in human NALM6 cells assessed as decrease in C-MYC expression at 2 to 20 umol/L by immunoblot analysis; format: cell-based; details: TDE = time-dependent effect; how it was run: as §4
# [27] = Cytotoxicity against human PBMC assessed as reduction in viable cells measured after 24 hrs by Hoechst-33258 staining-based FACS analysis; format: toxicity, cell-based
# How it was run: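 Human PBMC isolated on a Ficoll-Paque gradient, seeded at 1 × 10^5 cells/well in RPMI1640. Exposed 24 h to a compound concentration range; medium and DMSO negative controls. Cells stained with Hoechst 33258 and read by flow cytometry; live-cell percentage from Hoechst-negative singlets. EC50 by five-parameter nonlinear regression.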
# Jurkat [28] = experiment: Inhibition of P70S6K in human Jurkat cells assessed as decrease in c-MYC expression at EC50 up to 24 hrs by immunoblot analysis; format: cell-based; how it was run: as §4
structure (smiles),measurement,setting,value
CCCCCC(=O)C1=C(O)C(=O)c2c(O)c(O)cc(O)c2C1=O,Activity,NALM-6 [1],Active
same,Activity,REH [2],Active
same,EC50,[3],22 µM
same,EC50,[4],16.7 µM
same,Activity,Jurkat [5],1.64
same,Activity,Jurkat [6],69.2%
same,Activity,Jurkat [7],39.5%
same,Activity,Jurkat [8],25.5%
same,Activity,NALM-6 [9],95.8%
same,Activity,NALM-6 [10],95.2%
same,Activity,NALM-6 [11],96.7%
same,Activity,REH [12],6.9%
same,"viability at 24 h, 15 µM",[13],8.1%
same,EC50 at 24 h,[14],65.7 µM
same,Activity_index,[15],0.196
same,Activity,REH [16],Active
same,inhibition,[17],Active
same,inhibition,[18],Active
same,inhibition,[19],Active
same,inhibition,[20],Active
same,inhibition,NALM-6 [21],Dose-dependent effect
same,inhibition,[22],Active
same,inhibition,Jurkat [23],Tde
same,inhibition,REH [24],Tde
same,Activity,[25],Active
same,inhibition,NALM-6 [26],Tde
same,EC50 at 24 h,[27],56.1 µM
same,inhibition,Jurkat [28],Active
